Laboratory results as given in ChEMBL document CHEMBL1833953, “Design, synthesis, and evaluation of a novel dual FMS-like tyrosine kinase 3/stem cell factor receptor (FLT3/c-KIT) inhibitor for the treatment of acute myelogenous leukemia” (J Med Chem, 2011).

Columns and labels:
Aurora kinase A = target: T1, Aurora kinase A (Homo sapiens, UniProt O14965); test: Inhibition of Aurora A by spectrophotometry
T1 sequence (O14965 whole entry): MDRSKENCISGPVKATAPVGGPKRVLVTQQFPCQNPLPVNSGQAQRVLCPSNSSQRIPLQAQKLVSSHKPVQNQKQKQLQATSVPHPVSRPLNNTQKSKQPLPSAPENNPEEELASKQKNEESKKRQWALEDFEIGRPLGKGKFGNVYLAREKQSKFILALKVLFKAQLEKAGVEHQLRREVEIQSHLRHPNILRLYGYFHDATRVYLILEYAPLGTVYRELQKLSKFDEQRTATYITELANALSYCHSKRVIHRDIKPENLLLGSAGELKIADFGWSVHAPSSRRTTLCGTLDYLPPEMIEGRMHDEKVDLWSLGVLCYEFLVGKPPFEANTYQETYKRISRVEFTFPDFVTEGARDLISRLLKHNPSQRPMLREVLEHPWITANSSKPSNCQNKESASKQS

[1] = target: Mast/stem cell growth factor receptor Kit (Homo sapiens, UniProt P10721); test: Displacement of [33P]ATP from human recombinant c-KIT domain after 20 mins by scintillation counting
Chain of Mast/stem cell growth factor receptor Kit (P10721 whole entry, the tested form may be a part): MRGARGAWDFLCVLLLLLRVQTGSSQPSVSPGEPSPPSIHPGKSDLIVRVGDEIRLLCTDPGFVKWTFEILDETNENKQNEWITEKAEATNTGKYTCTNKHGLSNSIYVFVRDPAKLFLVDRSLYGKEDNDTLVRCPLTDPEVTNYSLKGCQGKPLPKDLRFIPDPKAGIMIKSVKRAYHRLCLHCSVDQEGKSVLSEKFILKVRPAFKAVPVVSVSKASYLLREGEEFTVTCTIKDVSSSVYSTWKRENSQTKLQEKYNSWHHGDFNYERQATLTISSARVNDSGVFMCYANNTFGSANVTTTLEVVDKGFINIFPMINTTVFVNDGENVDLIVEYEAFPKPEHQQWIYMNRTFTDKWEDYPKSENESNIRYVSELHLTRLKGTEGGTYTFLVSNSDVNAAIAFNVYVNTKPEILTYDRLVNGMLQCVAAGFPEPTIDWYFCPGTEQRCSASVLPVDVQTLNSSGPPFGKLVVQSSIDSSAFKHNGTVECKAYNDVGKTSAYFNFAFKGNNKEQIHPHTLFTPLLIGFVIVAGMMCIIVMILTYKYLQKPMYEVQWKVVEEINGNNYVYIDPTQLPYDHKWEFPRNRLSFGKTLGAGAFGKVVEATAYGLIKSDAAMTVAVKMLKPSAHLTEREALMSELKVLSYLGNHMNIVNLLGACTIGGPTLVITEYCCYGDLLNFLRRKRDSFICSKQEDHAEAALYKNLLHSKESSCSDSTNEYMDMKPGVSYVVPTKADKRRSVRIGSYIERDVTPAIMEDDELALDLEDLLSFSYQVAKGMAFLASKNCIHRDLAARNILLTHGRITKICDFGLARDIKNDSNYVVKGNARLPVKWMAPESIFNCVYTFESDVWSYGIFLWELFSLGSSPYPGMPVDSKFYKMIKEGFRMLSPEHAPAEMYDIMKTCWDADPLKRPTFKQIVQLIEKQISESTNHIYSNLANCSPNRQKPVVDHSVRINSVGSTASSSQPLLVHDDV
How it was run: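 Radiometric kinase assay run in 100 mM HEPES pH 7.5 with 10 mM MgCl2, 25 mM NaCl, 0.01% BSA, 1 mM DTT and 0.5 mg/mL polyE4Y. Enzyme was 5 nM c-KIT with 700 μM 33P-ATP; inhibitor was added from DMSO. The reaction was started with ATP/substrate, run 20 min, stopped with 20% TCA/4 mM ATP, filtered, washed with 5% TCA and counted by scintillation.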

[2] = target: T2, Receptor-type tyrosine-protein kinase FLT3 (Homo sapiens, UniProt P36888); test: Displacement of [33P]ATP from human recombinant FLT3 domain after 20 mins by scintillation counting
T2 sequence (P36888 whole entry): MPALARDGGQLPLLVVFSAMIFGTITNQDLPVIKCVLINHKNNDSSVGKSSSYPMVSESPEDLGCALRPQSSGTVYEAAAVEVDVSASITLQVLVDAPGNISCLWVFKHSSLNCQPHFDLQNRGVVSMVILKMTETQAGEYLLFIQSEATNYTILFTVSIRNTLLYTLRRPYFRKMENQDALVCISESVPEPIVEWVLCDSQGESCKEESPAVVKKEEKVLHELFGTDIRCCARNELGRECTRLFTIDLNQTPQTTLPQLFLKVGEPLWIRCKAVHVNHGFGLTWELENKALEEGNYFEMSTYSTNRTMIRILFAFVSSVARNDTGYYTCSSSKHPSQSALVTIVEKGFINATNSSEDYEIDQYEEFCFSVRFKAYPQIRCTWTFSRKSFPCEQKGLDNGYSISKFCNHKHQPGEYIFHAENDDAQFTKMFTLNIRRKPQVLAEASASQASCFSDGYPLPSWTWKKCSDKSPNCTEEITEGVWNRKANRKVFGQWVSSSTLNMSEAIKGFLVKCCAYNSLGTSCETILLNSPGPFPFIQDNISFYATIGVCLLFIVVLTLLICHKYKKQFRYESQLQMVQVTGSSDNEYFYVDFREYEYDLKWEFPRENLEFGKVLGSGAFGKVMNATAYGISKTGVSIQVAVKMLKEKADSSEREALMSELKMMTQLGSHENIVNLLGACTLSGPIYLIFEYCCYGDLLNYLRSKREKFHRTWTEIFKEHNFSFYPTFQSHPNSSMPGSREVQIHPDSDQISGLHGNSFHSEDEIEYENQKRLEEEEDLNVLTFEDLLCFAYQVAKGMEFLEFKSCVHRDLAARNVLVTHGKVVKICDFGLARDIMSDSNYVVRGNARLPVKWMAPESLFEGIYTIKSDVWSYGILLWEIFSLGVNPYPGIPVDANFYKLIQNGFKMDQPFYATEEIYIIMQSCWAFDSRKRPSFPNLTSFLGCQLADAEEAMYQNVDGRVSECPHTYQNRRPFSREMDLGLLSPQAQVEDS

[3] = target: Tyrosine-protein kinase JAK2 (Homo sapiens, UniProt O60674); test: Inhibition of JAK2 by spectrophotometry
Chain of Tyrosine-protein kinase JAK2 (O60674 whole entry): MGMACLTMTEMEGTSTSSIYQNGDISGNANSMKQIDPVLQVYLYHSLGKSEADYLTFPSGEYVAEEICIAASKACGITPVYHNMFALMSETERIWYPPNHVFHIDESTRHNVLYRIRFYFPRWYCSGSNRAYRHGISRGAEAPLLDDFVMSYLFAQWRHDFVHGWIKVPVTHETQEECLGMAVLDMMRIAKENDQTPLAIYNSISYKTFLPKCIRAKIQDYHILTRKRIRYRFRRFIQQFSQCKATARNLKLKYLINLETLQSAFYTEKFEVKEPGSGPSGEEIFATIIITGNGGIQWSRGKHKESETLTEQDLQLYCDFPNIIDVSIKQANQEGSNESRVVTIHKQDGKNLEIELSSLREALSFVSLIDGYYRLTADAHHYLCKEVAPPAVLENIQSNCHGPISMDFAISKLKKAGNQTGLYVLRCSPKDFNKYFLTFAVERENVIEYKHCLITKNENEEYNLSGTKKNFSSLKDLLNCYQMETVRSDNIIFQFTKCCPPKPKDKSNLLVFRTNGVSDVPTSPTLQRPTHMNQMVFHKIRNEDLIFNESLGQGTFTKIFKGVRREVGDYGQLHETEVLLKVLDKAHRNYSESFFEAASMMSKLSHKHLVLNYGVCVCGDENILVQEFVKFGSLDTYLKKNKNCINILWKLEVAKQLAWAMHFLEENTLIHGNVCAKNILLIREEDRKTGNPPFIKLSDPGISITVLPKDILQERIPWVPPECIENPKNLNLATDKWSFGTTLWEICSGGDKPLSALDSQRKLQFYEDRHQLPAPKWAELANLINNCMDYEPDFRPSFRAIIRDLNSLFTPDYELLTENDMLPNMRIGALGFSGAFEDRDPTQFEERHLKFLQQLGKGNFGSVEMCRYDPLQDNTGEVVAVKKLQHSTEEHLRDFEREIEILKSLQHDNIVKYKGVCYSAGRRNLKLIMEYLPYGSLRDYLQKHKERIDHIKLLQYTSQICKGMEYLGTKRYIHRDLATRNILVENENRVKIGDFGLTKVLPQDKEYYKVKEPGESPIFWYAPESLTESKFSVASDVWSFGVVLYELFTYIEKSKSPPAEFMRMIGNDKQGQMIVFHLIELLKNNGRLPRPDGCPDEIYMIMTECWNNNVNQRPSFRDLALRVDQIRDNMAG

[4] = target: T3, Interleukin-1 receptor-associated kinase 4 (Homo sapiens, UniProt Q9NWZ3); test: Inhibition of IRAK4 by spectrophotometry
T3 sequence (Q9NWZ3 whole entry): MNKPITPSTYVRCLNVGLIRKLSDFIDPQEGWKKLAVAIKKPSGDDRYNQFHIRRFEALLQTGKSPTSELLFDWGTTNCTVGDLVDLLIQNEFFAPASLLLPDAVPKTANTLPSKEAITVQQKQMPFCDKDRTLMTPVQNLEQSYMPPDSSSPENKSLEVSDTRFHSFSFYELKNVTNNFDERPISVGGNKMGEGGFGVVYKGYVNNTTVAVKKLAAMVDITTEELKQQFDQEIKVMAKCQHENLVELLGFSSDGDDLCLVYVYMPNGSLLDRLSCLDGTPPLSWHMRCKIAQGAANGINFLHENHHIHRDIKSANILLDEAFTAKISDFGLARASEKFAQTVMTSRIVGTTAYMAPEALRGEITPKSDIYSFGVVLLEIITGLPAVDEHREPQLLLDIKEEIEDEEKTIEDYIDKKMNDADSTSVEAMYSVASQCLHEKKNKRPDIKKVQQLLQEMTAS

[5] = Clearance in iv dosed rat; format: ADME, organism-based; conditions: in vivo
MV4-11 = test: Cytotoxicity against human MV411 cells
[6] = Half life in iv dosed rat; format: ADME, organism-based; conditions: in vivo

| Structure (SMILES) | Ki (Aurora kinase A) | Ki [1] | Ki [2] | Ki [3] | Ki [4] | clearance [5] | IC50 (MV4-11) | half-life [6] |
| --- | --- | --- | --- | --- | --- | --- | --- | --- |
| COc1ccccc1Nc1nc(N)n(-c2cc(NCCN(C)C)ncn2)n1 | 2100 nM | 270 nM | 1 nM | > 4000 nM | 78 nM |  |  |  |
| Nc1nc(Nc2ccccc2Cl)nn1-c1ccccn1 | 2000 nM |  | 18 nM | > 4000 nM | 1200 nM |  |  |  |
| Nc1nc(Nc2ccc(C(=O)N3CCOCC3)cc2)nn1-c1ccccn1 |  | 21 nM |  |  |  | 4.4 mL/min/kg | 2 nM | 2.22 h |
| Nc1nc(Nc2ccc(C(=O)NCCN3CCOCC3)cc2)nn1-c1ccccn1 |  |  |  |  |  | 63.9 mL/min/kg | 0.9 nM | 1.61 h |
| COc1ccccc1Nc1nc(N)n(-c2ccccn2)n1 | > 7000 nM | 12 nM | 15 nM | > 4000 nM | 420 nM |  |  |  |
| COc1ccc(Nc2nc(N)n(-c3ccccn3)n2)cc1OC | 103 nM | 9 nM | 2.8 nM | 67 nM | 43 nM |  |  |  |
| Nc1nc(Nc2ccc([C@H]3CC[C@@H](N4CCOCC4)CC3)cc2)nn1-c1ccccn1 |  |  | 5 nM |  |  | 77 mL/min/kg | 1 nM | 1.6 h |
| Nc1nc(Nc2ccc(OCCCN3CCOCC3)cc2)nn1-c1ccccn1 |  | < 50 nM |  |  |  | 67.2 mL/min/kg |  | 0.93 h |
| CC(=O)Nc1cccc(Nc2nc(N)n(-c3ccccn3)n2)c1 |  | 180 nM |  |  |  | 44.6 mL/min/kg | 15 nM | 2.81 h |
| Nc1nc(Nc2ccc(C(O)CCCN3CCOCC3)cc2)nn1-c1ccccn1 (stereo unspecified) |  | < 50 nM |  |  |  | 17.7 mL/min/kg | 1 nM | 1.03 h |
| COc1ccc(N2CCOCC2)cc1Nc1nc(N)n(-c2ccccn2)n1 | > 4000 nM | 60 nM | 6 nM | > 4000 nM | 160 nM |  |  |  |
